Measurements from ChEMBL document CHEMBL4422685, “Design, synthesis and evaluation of a series of 5-methoxy-2,3-naphthalimide derivatives as AcrB inhibitors for the reversal of bacterial resistance” (Bioorg Med Chem Lett, 2019).

Columns and labels:
[1] = test system: Escherichia coli; assay: Disruption of Escherichia coli inner membrane integrity at 128 ug/ml after 10 mins by DiOC2(3) probe based fluorescence assay; format: ADME, organism-based; details: in vivo
Procedure, shortened: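 Bacterial suspensions pre-exposed to compound for 10 min, then DiOC2(3) added and fluorescence followed to plateau. Cells re-energized with 0.5% glucose; membrane potential (inside negative) read as fluorescence rise to plateau, then collapsed with the proton ionophore CCCP. Untreated cells run alongside.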

[2] = biological target: T1, Multidrug efflux pump subunit AcrB (Escherichia coli (strain K12)) (UniProt P31224); assay: Inhibition of AcrB in wild-type drug-resistant Escherichia coli […] assessed as potentiation of levofloxacin-induced antimicrobial activity by measuring levofloxacin MIC at 32 ug/ml by checkerboard titration method (reference value: 0.063 ug/ml)
T1 sequence (whole entry): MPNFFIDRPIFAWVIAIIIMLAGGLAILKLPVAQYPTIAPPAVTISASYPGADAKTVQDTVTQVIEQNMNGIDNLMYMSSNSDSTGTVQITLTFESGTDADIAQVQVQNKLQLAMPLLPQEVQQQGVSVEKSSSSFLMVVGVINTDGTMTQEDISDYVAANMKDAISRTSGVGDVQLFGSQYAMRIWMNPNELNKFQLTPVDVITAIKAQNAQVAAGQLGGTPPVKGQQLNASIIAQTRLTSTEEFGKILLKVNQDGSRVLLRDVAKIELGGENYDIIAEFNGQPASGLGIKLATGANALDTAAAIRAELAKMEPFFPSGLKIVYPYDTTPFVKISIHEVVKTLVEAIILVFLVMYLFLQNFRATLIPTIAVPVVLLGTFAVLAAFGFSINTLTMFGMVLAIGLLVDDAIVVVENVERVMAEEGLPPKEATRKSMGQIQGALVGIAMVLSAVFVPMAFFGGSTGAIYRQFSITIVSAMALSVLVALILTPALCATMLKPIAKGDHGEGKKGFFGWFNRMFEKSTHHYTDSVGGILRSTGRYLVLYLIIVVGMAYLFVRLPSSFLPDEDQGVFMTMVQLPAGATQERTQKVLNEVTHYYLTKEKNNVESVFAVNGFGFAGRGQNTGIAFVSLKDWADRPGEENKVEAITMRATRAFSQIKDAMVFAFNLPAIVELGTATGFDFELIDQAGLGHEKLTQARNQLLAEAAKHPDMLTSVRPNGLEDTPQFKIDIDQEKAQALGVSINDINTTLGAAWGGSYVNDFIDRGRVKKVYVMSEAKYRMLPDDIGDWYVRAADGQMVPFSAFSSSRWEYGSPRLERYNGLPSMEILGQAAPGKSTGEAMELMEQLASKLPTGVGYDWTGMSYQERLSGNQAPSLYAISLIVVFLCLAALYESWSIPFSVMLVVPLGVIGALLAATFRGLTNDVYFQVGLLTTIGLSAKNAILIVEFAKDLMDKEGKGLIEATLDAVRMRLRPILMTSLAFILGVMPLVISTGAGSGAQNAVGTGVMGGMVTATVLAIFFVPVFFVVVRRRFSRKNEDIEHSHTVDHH

[3] = biological target: T1, Multidrug efflux pump subunit AcrB (Escherichia coli (strain K12)); assay: Inhibition of AcrB in wild-type drug-resistant Escherichia coli […] assessed as potentiation of chloramphenicol-induced antimicrobial activity by measuring chloramphenicol MIC at 8 ug/ml by checkerboard titration method (Rvb =16 ug/ml)
[4] = biological target: T1, Multidrug efflux pump subunit AcrB (Escherichia coli (strain K12)); assay: Inhibition of AcrB in wild-type drug-resistant Escherichia coli […] assessed as potentiation of tetraphenyl phosphonium chloride-induced antimicrobial activity by measuring tetraphenyl phosphonium chloride MIC at 8 ug/ml by checkerboard titration method (reference value: 1024 ug/ml)
[5] = biological target: T1, Multidrug efflux pump subunit AcrB (Escherichia coli (strain K12)); assay: Inhibition of AcrB in wild-type drug-resistant Escherichia coli BW2113 assessed as potentiation of chloramphenicol-induced antimicrobial activity by measuring chloramphenicol MIC at 16 ug/ml by checkerboard titration method (Rvb =16 ug/ml)
[6] = biological target: T1, Multidrug efflux pump subunit AcrB (Escherichia coli (strain K12)); assay: Inhibition of AcrB in wild-type drug-resistant Escherichia coli […] assessed as potentiation of levofloxacin-induced antimicrobial activity by measuring levofloxacin MIC at 64 ug/ml by checkerboard titration method (reference value: 0.063 ug/ml)
[7] = biological target: T1, Multidrug efflux pump subunit AcrB (Escherichia coli (strain K12)); assay: Inhibition of AcrB in wild-type drug-resistant Escherichia coli […] assessed as potentiation of tetraphenyl phosphonium chloride-induced antimicrobial activity by measuring tetraphenyl phosphonium chloride MIC at 32 ug/ml by checkerboard titration method (reference value: 1024 ug/ml)
[8] = biological target: T1, Multidrug efflux pump subunit AcrB (Escherichia coli (strain K12)); assay: Inhibition of AcrB in wild-type drug-resistant Escherichia coli […] assessed as potentiation of levofloxacin-induced antimicrobial activity by measuring levofloxacin MIC at 128 ug/ml by checkerboard titration method (reference value: 0.063 ug/ml)
[9] = biological target: T1, Multidrug efflux pump subunit AcrB (Escherichia coli (strain K12)); assay: Inhibition of AcrB in wild-type drug-resistant Escherichia coli […] assessed as potentiation of erythromycin-induced antimicrobial activity by measuring erythromycin MIC at 8 ug/ml by checkerboard titration method (reference value: 64 ug/ml)
[10] = biological target: T1, Multidrug efflux pump subunit AcrB (Escherichia coli (strain K12)); assay: Inhibition of AcrB in wild-type drug-resistant Escherichia coli […] assessed as potentiation of tetraphenyl phosphonium chloride-induced antimicrobial activity by measuring tetraphenyl phosphonium chloride MIC at 128 ug/ml by checkerboard titration method (reference value: 1024 ug/ml)
[11] = biological target: T1, Multidrug efflux pump subunit AcrB (Escherichia coli (strain K12)); assay: Inhibition of AcrB in wild-type drug-resistant Escherichia coli […] assessed as potentiation of erythromycin-induced antimicrobial activity by measuring erythromycin MIC at 16 ug/ml by checkerboard titration method (reference value: 64 ug/ml)
[12] = test system: Escherichia coli; assay: Induction of Escherichia coli outer membrane permeabilization assessed as increase in nitrocefin hydrolysis at 128 ug/ml by spectroscopic method; format: organism-based
[13] = biological target: T1, Multidrug efflux pump subunit AcrB (Escherichia coli (strain K12)); assay: Inhibition of AcrB in wild-type drug-resistant Escherichia coli […] assessed as potentiation of chloramphenicol-induced antimicrobial activity by measuring chloramphenicol MIC at 64 ug/ml by checkerboard titration method (Rvb =16 ug/ml)
[14] = biological target: T1, Multidrug efflux pump subunit AcrB (Escherichia coli (strain K12)); assay: Inhibition of AcrB in wild-type drug-resistant Escherichia coli […] assessed as potentiation of levofloxacin-induced antimicrobial activity by measuring levofloxacin MIC at 16 ug/ml by checkerboard titration method (reference value: 0.063 ug/ml)
[15] = biological target: T1, Multidrug efflux pump subunit AcrB (Escherichia coli (strain K12)); assay: Inhibition of AcrB in wild-type drug-resistant Escherichia coli […] assessed as potentiation of erythromycin-induced antimicrobial activity by measuring erythromycin MIC at 32 ug/ml by checkerboard titration method (reference value: 64 ug/ml)
[16] = biological target: T1, Multidrug efflux pump subunit AcrB (Escherichia coli (strain K12)); assay: Inhibition of AcrB in wild-type drug-resistant Escherichia coli […] assessed as potentiation of erythromycin-induced antimicrobial activity by measuring erythromycin MIC at 128 ug/ml by checkerboard titration method (reference value: 64 ug/ml)
[17] = biological target: T1, Multidrug efflux pump subunit AcrB (Escherichia coli (strain K12)); assay: Inhibition of AcrB in wild-type drug-resistant Escherichia coli […] assessed as potentiation of tetraphenyl phosphonium chloride-induced antimicrobial activity by measuring tetraphenyl phosphonium chloride MIC at 64 ug/ml by checkerboard titration method (reference value: 1024 ug/ml)

Row | Structure (SMILES) | Activity [1] | MIC [2] [µg/mL] | MIC [3] [µg/mL] | MIC [4] [µg/mL] | MIC [5] [µg/mL] | MIC [6] [µg/mL] | MIC [7] [µg/mL] | MIC [8] [µg/mL] | MIC [9] [µg/mL] | MIC [10] [µg/mL] | MIC [11] [µg/mL] | Activity [12] | MIC [13] [µg/mL] | MIC [14] [µg/mL] | MIC [15] [µg/mL] | MIC [16] [µg/mL] | MIC [17] [µg/mL]
1 | COc1cccc2cc3c(cc12)C(=O)N(C1CCCC1)C3=O | Non-Toxic | 0.063 | 16 | 1020 | 16 | 0.063 | 1020 | 0.063 | 64 | 1020 | 64 | Non-Toxic | 16 | 0.063 | 32 | 8 | 1020
2 | COc1cccc2cc3c(cc12)C(=O)N(Cc1ccccc1)C3=O | Non-Toxic | 0.063 | 16 | 1020 | 16 | 0.063 | 1020 | 0.063 | 32 | 512 | 32 | Non-Toxic | 16 | 0.063 | 32 | 16 | 1020
3 | COc1cccc2cc3c(cc12)C(=O)N(c1ccccc1Cl)C3=O | Non-Toxic | 0.063 | 16 | 1020 | 16 | 0.063 | 1020 | 0.063 | 64 | 512 | 64 | Non-Toxic | 16 | 0.063 | 64 | 16 | 1020
4 | COc1cccc2cc3c(cc12)C(=O)N(C(C)C)C3=O | Non-Toxic | 0.063 | 8 | 1020 | 8 | 0.0313 | 1020 | 0.0313 | 32 | 512 | 32 | Non-Toxic | 8 | 0.063 | 32 | 32 | 1020
5 | COc1ccc(CN2C(=O)c3cc4cccc(OC)c4cc3C2=O)cc1 |  | 0.063 | 16 | 1020 | 16 | 0.063 | 1020 | 0.063 | 64 | 1020 | 32 |  | 16 | 0.063 | 32 | 32 | 1020
6 | CCCCCN1C(=O)c2cc3cccc(OC)c3cc2C1=O | Non-Toxic | 0.063 | 16 | 1020 | 16 | 0.0313 | 1020 | 0.0313 | 64 | 512 | 64 | Non-Toxic | 8 | 0.063 | 32 | 8 | 1020
7 | CCCCCCN1C(=O)c2cc3cccc(OC)c3cc2C1=O | Non-Toxic | 0.063 | 16 | 1020 | 16 | 0.063 | 512 | 0.0313 | 64 | 128 | 32 | Non-Toxic | 8 | 0.063 | 32 | 8 | 512
8 | COc1cccc2cc3c(cc12)C(=O)N(C)C3=O | Non-Toxic | 0.0313 | 16 | 1020 | 16 | 0.0313 | 1020 | 0.0313 | 64 | 1020 | 64 |  | 16 | 0.063 | 64 | 32 | 1020
9 | COc1ccccc1CN1C(=O)c2cc3cccc(OC)c3cc2C1=O | Non-Toxic | 0.0039 | 16 | 1020 | 16 | 0.0019 | 1020 | 0.0019 | 64 | 512 | 64 | Non-Toxic | 16 | 0.0039 | 64 | 64 | 1020
10 | CCc1ccccc1N1C(=O)c2cc3cccc(OC)c3cc2C1=O | Non-Toxic | 0.0313 | 16 | 1020 | 16 | 0.0313 | 1020 | 0.0313 | 64 | 512 | 64 | Non-Toxic | 16 | 0.063 | 64 | 32 | 1020
